Sequences and labels used below:
B1: tRNA (parent)
chain: GUUCCGUUGGCGUAAUGGUAACGCGUCUCCCUCCUAAGGAGAAGACUGCGGGUUCGAGUCCCGUACGGAACG

This sample holds only a part of the variants without activity.

This data set covers variants of B1. The data set can be described thus: yeast fitness relative to wild type (ratio to wild type); higher = fitter; tRNA-Arg(CCU), competitive growth, 37 C, YPD. The essentials:
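Gene amplicons from the start population and from each of six end populations were read by 100-nucleotide paired-end sequencing. Those end populations came from pooled Saccharomyces cerevisiae strains carrying tRNA-Arg(CCU) gene variants at the native locus, competed in YPD at 37°C for 24 hours. Fitness relative to wild type was worked out from changes in genotype frequencies. Genotypes needed ≥ 100 starting reads, and estimates < 0.5 were set to 0.5.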
G38C C46G C55G C61G: the yeast fitness was no more than 0.5. Turning to G38C C49G G50C C61U, the yeast fitness was 0.555. Turning to G38C A70U, the yeast fitness amounted to 0.628. On to A37U A40C A42G, for which the yeast fitness is no more than 0.5. Consider G38A C46G G56C, for which the yeast fitness is no more than 0.5. Regarding G38C A43U, the yeast fitness worked out at 0.769.

With G38C A43C, the yeast fitness was determined as 1.12. Regarding G38C A43G, the yeast fitness worked out at 0.643. On to G38A A43G A69C, for which the yeast fitness is no more than 0.5. On to A37U A42G A45U C66U, for which the yeast fitness is no more than 0.5. G38A C49U U54C: the yeast fitness is no more than 0.5. As for A37C G38A G63A, the yeast fitness turned out to be 0.549. Consider G38C A57C, for which the yeast fitness was found to be 0.535.

In the case of G38C C55G A69C, the yeast fitness is 0.579.

A37G A43G C55A G56A: the yeast fitness came to 0.6. On to G38C G39C U54G, for which the yeast fitness is 0.545. Next, G38C C49G U54G: 0.621; G38C A45C U47C: no more than 0.5; G38A C66U: 0.909. Take G38A C66A: the yeast fitness turned out to be 0.72. On to G38A A40G C66A, for which the yeast fitness was 0.597. For the variant A37C G39C C49U, the yeast fitness was no more than 0.5. Take G38C A45U C66U: the yeast fitness was no more than 0.5. G38C A45C: the yeast fitness worked out at 0.58. For A37U G44A U54A C62G C66G A69G, the yeast fitness was no more than 0.5.

Take G38A C49A A70U: the yeast fitness worked out at 0.729. Next, A37U C55A: no more than 0.5. In the case of A37U C55G, the yeast fitness was 0.609. In the case of A37U C55U, the yeast fitness was 0.594.

For the variant A37U C49U U64A, the yeast fitness is no more than 0.5. Next, A37U A40C G58A: 0.591; A37G A70G: 0.832; G38A C60U G67C: no more than 0.5. Under A37G G39A C62A A69C stands no more than 0.5; under G38A U47C C62U, 0.539; under A37U G50C C66U, 0.593.

Consider A37G A65C, for which the yeast fitness stood at 0.942.

For G38C A65G, the yeast fitness was found to be 0.771. Next, A37G C61A C66U: no more than 0.5. Under G38A G44C stands 0.712. As to G38C A40C U53C, the yeast fitness was determined as 0.639. Next, G38C A43G C49G G51A C60U: no more than 0.5; A37U A45U U47C: no more than 0.5. For the variant A37G U59C, the yeast fitness stood at 0.741. As to G38A U53A C66U, the yeast fitness was no more than 0.5. Take A37C G52C: the yeast fitness is 0.537. Take A37C G41C A45G: the yeast fitness was no more than 0.5. Regarding A37U A70C, the yeast fitness was determined as 0.917.

In the case of A37U A70G, the yeast fitness came out at 0.72. Turning to A37G G52C, the yeast fitness is no more than 0.5. As for A37G G52A, the yeast fitness turned out to be 0.583.

Consider A37U A43U G48C, for which the yeast fitness turned out to be 0.514.

For A37G C49G A57C, the yeast fitness turned out to be 0.798. Under G38A A42U stands 0.661; under G38A A42C, 0.734. In the case of G38A U47C C66U, the yeast fitness was 0.555.

Turning to A37G G44C A57U G63C, the yeast fitness was no more than 0.5. As to G38C A40U G48A C66U, the yeast fitness amounted to 0.556. Take A37C G38C U54C C61U: the yeast fitness came to 0.678. G38C C60A: the yeast fitness was no more than 0.5. For the variant A37U G51A G52C U59C, the yeast fitness worked out at 0.619. For the variant G38C A40U G51A C60U, the yeast fitness came to 0.725.

As for G38C A45G U59A, the yeast fitness is no more than 0.5. In the case of A37G A40U C49A A57U, the yeast fitness was no more than 0.5. Regarding A37G G51C C62G C66U, the yeast fitness is no more than 0.5. On to A37G C46U, for which the yeast fitness worked out at 0.722.

For the variant A37C G41A A70C, the yeast fitness was no more than 0.5. Under A37C G41A stands 1.01; under A37U A42U C66A A69C, 0.572. For A37U U47C G51C G63C, the yeast fitness turned out to be 0.507. As for G38A G39A, the yeast fitness worked out at 0.637. As to G38A A40G, the yeast fitness worked out at 0.82. Consider G38A A40C, for which the yeast fitness worked out at 0.624.

On to G38C A40U A42G G51A C60U G68A, for which the yeast fitness is no more than 0.5. For G38A G48A C49G A70U, the yeast fitness is no more than 0.5.

G38A U47C G56A: the yeast fitness amounted to 0.673. On to A37U C62U G67A, for which the yeast fitness was no more than 0.5. Next, G38C C55U: 0.545; G38C C55G: 0.617; G38A A40C G56A C60U C61G G67U: no more than 0.5.

Regarding A37C U64G, the yeast fitness is 0.684. Under G38A C62A C66G stands 0.804. As for A37U C46G C55A U59C C61A C62U, the yeast fitness was found to be 0.524. Next, G38C G41A C61U: 0.553; G38A G48A G50A: no more than 0.5; A37C G38A: 0.636. Regarding A37G G38A C55U U59G, the yeast fitness is no more than 0.5. In the case of A37G A40U C55A, the yeast fitness stood at 0.829. A37G G39A A40G G41A A43G: the yeast fitness was no more than 0.5.

G38C C61A: the yeast fitness was determined as 0.608. Next, A37U C49U C61U: 0.527. As to G38A G63A, the yeast fitness was 0.897. Under G38A G48A C49G stands 0.525; under G38A A43G A57C, no more than 0.5. On to G38C C49U C62U A69U, for which the yeast fitness stood at 0.819. Regarding G38C C62U U64C A70U, the yeast fitness is no more than 0.5. A37G A43G A69U: the yeast fitness worked out at 0.802.

On to G38C G41C C55U G67C, for which the yeast fitness was no more than 0.5. For the variant A37U U64C, the yeast fitness came to 0.77.

Take A37U C46G U54C C61A: the yeast fitness is 0.543. Next, A37G C61A G63C: no more than 0.5; G38C C46A U59C: no more than 0.5; A37G U53C C62G: 0.594. Consider A37C U53A, for which the yeast fitness came out at 0.632. For A37G G63C, the yeast fitness turned out to be 0.66. Next, A37G G63A: 0.62; A37U A43C U47C C60G: no more than 0.5. In the case of A37G A40G A45U, the yeast fitness came out at 0.566. On to A37G C66U, for which the yeast fitness turned out to be 0.828. On to A37G C66G, for which the yeast fitness was 0.692. In the case of A37C G68A, the yeast fitness came to 0.729. Turning to A37C G68U, the yeast fitness was found to be 0.761. Under G38A A45G G52A C61G stands 0.679; under A37U G44A A69C, no more than 0.5; under A37U A45C, 0.64.

With A37U A45G, the yeast fitness was found to be 0.777. Under A37C G39C A65U stands no more than 0.5; under A37U C66G, no more than 0.5. For G38A U53C, the yeast fitness is 0.799. Consider G38A U53A, for which the yeast fitness came out at 0.587.

Take A37U G44A A70C: the yeast fitness worked out at 0.614.

With A37U G44A A70G, the yeast fitness is no more than 0.5. As for A37G G63C G68C, the yeast fitness was no more than 0.5. Next, A37U G51A: 0.57; A37U A45C G52C: no more than 0.5; G38C G39C C46U C66U A69U: no more than 0.5. In the case of A37U G68A, the yeast fitness was found to be 0.736. Next, G38A U64A: 0.765; A37G A45U U59A: no more than 0.5. On to G38C G41C A70C, for which the yeast fitness turned out to be 0.553.

For the variant A37U C60G, the yeast fitness amounted to 0.516. As to A37U C60U, the yeast fitness is 0.519.

With G38C G39C G56C G68A, the yeast fitness is no more than 0.5. For A37G G51C C62G, the yeast fitness is 0.55. Under G38C A43C G51C G56C stands no more than 0.5; under A37U A40U G67C, 0.563; under A37G G68A A69G, no more than 0.5.

In the case of G38C G41C A57C, the yeast fitness is 0.576. In the case of G38A C55A, the yeast fitness was found to be 0.71. As for A37G A45C C61G A70U, the yeast fitness is no more than 0.5. For the variant A37G G50C, the yeast fitness was determined as 0.693. Next, A37G A45C C61G: no more than 0.5; A37G A45C C61U: 0.579; G38A G50C: 0.746. On to G38A G50A, for which the yeast fitness is 0.859. For A37G A45C, the yeast fitness came to 0.78.

As for A37G A45U, the yeast fitness was 0.684.

For the variant A37C G39C C55U C61A, the yeast fitness stood at 0.532.

For G38A A70U, the yeast fitness is 0.953. For the variant G38A A70C, the yeast fitness is 0.942.

In the case of G38A A70G, the yeast fitness is 0.998. Turning to A37U C55U C61G A65U A70U, the yeast fitness is no more than 0.5. Under A37U A43C U53A U54C stands no more than 0.5. For A37G A42G, the yeast fitness amounted to 0.838.

Turning to G38A G41C A69U, the yeast fitness was determined as 0.822.

As for A37C G63A, the yeast fitness was 0.612.

Turning to A37C G63C, the yeast fitness was determined as 0.663.

Consider A37U A42G A69C, for which the yeast fitness is no more than 0.5.

In the case of A37U A42G A69U, the yeast fitness is no more than 0.5.

Consider A37G C55G C66G, for which the yeast fitness is no more than 0.5. Under G38A G67C stands 0.776. Take G38A G67U: the yeast fitness was 0.803.

Turning to A37G G51A, the yeast fitness is 0.704. Next, A37U C61U A70G: 0.572; A37G C55U G56A C66G: no more than 0.5; G38A C62A A65U C66U: no more than 0.5. Consider A37U G51A U53G U54C, for which the yeast fitness was no more than 0.5.

Values taken from the RNAGym collection of RNA variant scans (doi:10.1126/science.aae0568).
